Molecular target: Glutamate carboxypeptidase 2 (Homo sapiens, UniProt Q04609)
Assay: Inhibition of human recombinant N-terminal Avi-tagged glutamate carboxypeptidase 2 extracellular domain (44 to 750 amino acids) using pteroyl-di-L-glutamate substrate by HPLC method
Summary of the method: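 Avi-GCPII (0.2 ng) in 25 mM Bis-Tris propane, 150 mM NaCl, 0.001% octaethylene glycol monododecyl ether, pH 7.4, preincubated with inhibitor (ten concentrations) 5 min at 37 °C. Reaction started with pteroyl-di-L-glutamate (20 µl of 4 µM stock), run 20 min at 37 °C, stopped with 2-PMPA. Substrate and product separated by isocratic HPLC, detected at 281 nm; IC50 from full curves, Ki mean ± SD, duplicate or triplicate.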

Glutamate carboxypeptidase 2, sequence (Q04609 whole entry, the tested form may be a part): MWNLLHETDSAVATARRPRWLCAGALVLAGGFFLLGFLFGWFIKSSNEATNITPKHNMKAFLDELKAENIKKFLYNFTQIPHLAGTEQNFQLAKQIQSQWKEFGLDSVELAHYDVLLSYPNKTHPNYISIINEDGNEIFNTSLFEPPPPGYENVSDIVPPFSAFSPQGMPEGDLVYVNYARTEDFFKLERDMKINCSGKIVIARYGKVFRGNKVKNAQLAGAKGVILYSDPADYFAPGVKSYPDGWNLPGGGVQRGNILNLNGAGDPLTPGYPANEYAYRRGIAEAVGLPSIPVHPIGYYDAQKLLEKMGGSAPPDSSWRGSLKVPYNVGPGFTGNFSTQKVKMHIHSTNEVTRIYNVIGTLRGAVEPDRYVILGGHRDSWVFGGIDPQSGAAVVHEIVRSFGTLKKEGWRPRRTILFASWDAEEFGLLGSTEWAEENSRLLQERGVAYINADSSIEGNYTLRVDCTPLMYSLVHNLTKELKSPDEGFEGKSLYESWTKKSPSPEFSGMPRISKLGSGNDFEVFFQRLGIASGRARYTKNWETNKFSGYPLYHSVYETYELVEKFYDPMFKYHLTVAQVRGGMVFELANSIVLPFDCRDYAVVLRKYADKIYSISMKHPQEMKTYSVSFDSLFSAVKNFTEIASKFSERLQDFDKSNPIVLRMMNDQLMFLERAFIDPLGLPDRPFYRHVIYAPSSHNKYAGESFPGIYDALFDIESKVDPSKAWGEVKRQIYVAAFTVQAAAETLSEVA

Ki: 0.221 nM
SMILES: O=C(O)CC[C@H](NC(=O)N[C@@H](CCCCNC(=O)Nc1ccc(Br)cc1OCCNC(=O)CCOCCOCCOCCOCCOCCOCCOCCOCCOCCOCCOCCOCCNC(=O)CCCC[C@@H]1SC[C@@H]2NC(=O)N[C@@H]21)C(=O)O)C(=O)O

Reference: BindingDB's records for doi:10.1016/j.bmc.2014.05.061 (Academy of Sciences of The Czech Republic, 2014)
